Data taken from paper PMC6540510 (Pulmonary Circulation, 2019).
Like-named read-outs stand apart in the source and are kept apart here.

What was measured:
[1] = cited from earlier work
[2] = co-administered with lopinavir and ritonavir, healthy individuals; cited from earlier work
[3] = co-administration of ketoconazole, single 0.5 mg riociguat, 16 healthy volunteers; cited from earlier work
Safety and tolerability = format: in vivo, human
In short: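 HIV-infected adults (n = 41 treated) on stable background ART received a single fasted oral 0.5 mg dose. Treatment-emergent adverse events, vital signs, ECG and laboratory parameters were recorded. Supine and/or sitting blood pressure was measured regularly, generally at the blood-sampling times (0.5–48 h post-dose).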

[4] = format: in vivo, human; details: single 0.5 mg dose
In short: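 Single oral 0.5 mg dose was given fasted on top of stable background ART, with plasma sampled to 48 h and assayed by HPLC-MS/MS. AUC(0–∞) was derived non-compartmentally. ANOVA on log-transformed AUC gave LS-mean ratios versus historical healthy-volunteer data (n = 80; fed and fasted states), re-transformed, with 90% CIs.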

[5] = format: in vivo; details: human, plasma, 0.5 mg; for Tmax: adults with HIV
In short: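 Adults with HIV on stable fixed-dose background ART for ≥6 weeks received a single oral 0.5 mg dose in the morning after a ≥10 h fast, then a further 4-h fast. Plasma was sampled at baseline and 0.5–48 h. Analysis was by HPLC-MS/MS with internal standards (LLOQ 2 µg/L). Cmax was derived non-compartmentally and summarised as geometric mean with %CV.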

[6] = cited from earlier work; remark: listed apart in the source
[7] = sildenafil 100 mg single dose with ritonavir 500 mg twice daily; cited from earlier work
[8] = tadalafil 20 mg with ritonavir 200 mg twice daily; cited from earlier work
[9] = single 0.5 mg dose, adults with HIV
[10] = single 0.5 mg dose, adults with HIV, all background regimens, total n = 41
[11] = single 0.5 mg dose, adults with HIV, background abacavir/dolutegravir/lamivudine (TRIUMEQ), n = 8
[12] = single 0.5 mg dose, adults with HIV, background efavirenz/emtricitabine/tenofovir disoproxil (ATRIPLA), n = 8
[13] = single 0.5 mg dose, adults with HIV, background elvitegravir/cobicistat/emtricitabine/tenofovir disoproxil (STRIBILD), n = 8
[14] = single 0.5 mg dose, adults with HIV, background emtricitabine/rilpivirine/tenofovir disoproxil (COMPLERA), n = 8
[15] = single 0.5 mg dose, adults with HIV, background ritonavir-boosted triple regimen, n = 9

COC(=O)Nc1c(N)nc(-c2nn(Cc3ccccc3F)c3ncccc23)nc1N [M1]
biologic activity relative to riociguat [1]: one-tenth to one-third

COc1ccccc1Oc1c(NS(=O)(=O)c2ccc(C(C)(C)C)cc2)nc(-c2ncccn2)nc1OCCO [bosentan]
plasma concentrations on co-administration [2]: increased plasma concentrations

COC(=O)N(C)c1c(N)nc(-c2nn(Cc3ccccc3F)c3ncccc23)nc1N [riociguat]
increase in mean AUC0-∞ compared with controls [3]: 2.5 fold | AEs considered related to riociguat (Safety and tolerability; headache and stomach cramps, all resolved by study end): Four AEs were considered related to riociguat in three participants | AEs related to decreased blood pressure or hypotension (Safety and tolerability; [9]): No AEs related to decreased blood pressure or hypotension were reported | changes in vital signs, electrocardiogram, or laboratory parameters (Safety and tolerability; [9]): No clinically significant changes | intensity of AEs (Safety and tolerability; [9]): mild or moderate | tolerability (Safety and tolerability; single 0.5 mg dose, adults with HIV on stable background ART): well tolerated | serious AEs, AEs leading to discontinuation, or deaths (Safety and tolerability; single 0.5 mg dose, adults with HIV, n = 41): no serious AEs, AEs leading to discontinuation, or deaths | participants with headache (Safety and tolerability; single 0.5 mg dose, adults with HIV, n = 41 (four participants)): 10% | participants with a treatment-emergent AE (Safety and tolerability; single 0.5 mg dose, adults with HIV, n = 41 (ten participants)): 24% | participants with fatigue (Safety and tolerability; single 0.5 mg dose, adults with HIV, n = 41 (two participants)): 5% | Any AE (Safety and tolerability; [10]): 10 (24) n (%) | Diarrhea (Safety and tolerability; [10]): 1 (2) n (%) | Dizziness (Safety and tolerability; [10]): 1 (2) n (%) | Fatigue (Safety and tolerability; [10]): 2 (5) n (%) | Headache (Safety and tolerability; [10]): 4 (10) n (%) | Lip swelling (Safety and tolerability; [10]): 1 (2) n (%) | Oral paresthesia (Safety and tolerability; [10]): 1 (2) n (%) | Oropharyngeal pain (Safety and tolerability; [10]): 1 (2) n (%) | Pain (Safety and tolerability; [10]): 1 (2) n (%) | Pyrexia (Safety and tolerability; [10]): 1 (2) n (%) | Upper abdominal pain (Safety and tolerability; [10]): 1 (2) n (%) | Urethritis (Safety and tolerability; [10]): 1 (2) n (%) | Any AE (Safety and tolerability; [11]): 2 (25) n (%) | Diarrhea (Safety and tolerability; [11]): 0 n (%) | Dizziness (Safety and tolerability; [11]): 0 n (%) | Fatigue (Safety and tolerability; [11]): 1 (13) n (%) | Headache (Safety and tolerability; [11]): 1 (13) n (%) | Lip swelling (Safety and tolerability; [11]): 0 n (%) | Oral paresthesia (Safety and tolerability; [11]): 0 n (%) | Oropharyngeal pain (Safety and tolerability; [11]): 0 n (%) | Pain (Safety and tolerability; [11]): 0 n (%) | Pyrexia (Safety and tolerability; [11]): 1 (13) n (%) | Upper abdominal pain (Safety and tolerability; [11]): 0 n (%) | Urethritis (Safety and tolerability; [11]): 0 n (%) | Any AE (Safety and tolerability; [12]): 1 (13) n (%) | Diarrhea (Safety and tolerability; [12]): 0 n (%) | Dizziness (Safety and tolerability; [12]): 0 n (%) | Fatigue (Safety and tolerability; [12]): 0 n (%) | Headache (Safety and tolerability; [12]): 0 n (%) | Lip swelling (Safety and tolerability; [12]): 0 n (%) | Oral paresthesia (Safety and tolerability; [12]): 1 (13) n (%) | Oropharyngeal pain (Safety and tolerability; [12]): 0 n (%) | Pain (Safety and tolerability; [12]): 0 n (%) | Pyrexia (Safety and tolerability; [12]): 0 n (%) | Upper abdominal pain (Safety and tolerability; [12]): 0 n (%) | Urethritis (Safety and tolerability; [12]): 0 n (%) | Any AE (Safety and tolerability; [13]): 2 (25) n (%) | Diarrhea (Safety and tolerability; [13]): 0 n (%) | Dizziness (Safety and tolerability; [13]): 1 (13) n (%) | Fatigue (Safety and tolerability; [13]): 1 (13) n (%) | Headache (Safety and tolerability; [13]): 0 n (%) | Lip swelling (Safety and tolerability; [13]): 1 (13) n (%) | Oral paresthesia (Safety and tolerability; [13]): 0 n (%) | Oropharyngeal pain (Safety and tolerability; [13]): 0 n (%) | Pain (Safety and tolerability; [13]): 0 n (%) | Pyrexia (Safety and tolerability; [13]): 0 n (%) | Upper abdominal pain (Safety and tolerability; [13]): 0 n (%) | Urethritis (Safety and tolerability; [13]): 0 n (%) | Any AE (Safety and tolerability; [14]): 3 (38) n (%) | Diarrhea (Safety and tolerability; [14]): 0 n (%) | Dizziness (Safety and tolerability; [14]): 0 n (%) | Fatigue (Safety and tolerability; [14]): 0 n (%) | Headache (Safety and tolerability; [14]): 1 (13) n (%) | Lip swelling (Safety and tolerability; [14]): 0 n (%) | Oral paresthesia (Safety and tolerability; [14]): 0 n (%) | Oropharyngeal pain (Safety and tolerability; [14]): 1 (13) n (%) | Pain (Safety and tolerability; [14]): 1 (13) n (%) | Pyrexia (Safety and tolerability; [14]): 0 n (%) | Upper abdominal pain (Safety and tolerability; [14]): 0 n (%) | Urethritis (Safety and tolerability; [14]): 1 (13) n (%) | Any AE (Safety and tolerability; [15]): 2 (22) n (%) | Diarrhea (Safety and tolerability; [15]): 1 (11) n (%) | Dizziness (Safety and tolerability; [15]): 0 n (%) | Fatigue (Safety and tolerability; [15]): 0 n (%) | Headache (Safety and tolerability; [15]): 2 (22) n (%) | Lip swelling (Safety and tolerability; [15]): 0 n (%) | Oral paresthesia (Safety and tolerability; [15]): 0 n (%) | Oropharyngeal pain (Safety and tolerability; [15]): 0 n (%) | Pain (Safety and tolerability; [15]): 0 n (%) | Pyrexia (Safety and tolerability; [15]): 0 n (%) | Upper abdominal pain (Safety and tolerability; [15]): 1 (11) n (%) | Urethritis (Safety and tolerability; [15]): 0 n (%) | riociguat exposure (AUC) compared with historical healthy volunteers ([4]; administered with abacavir/dolutegravir/lamivudine): increased by approximately threefold | riociguat exposure (AUC) compared with historical healthy volunteers ([4]; administered with ritonavir-boosted triple regimen): slightly increased | riociguat exposure (AUC) compared with historical healthy volunteers ([4]; co-administered with efavirenz/emtricitabine/tenofovir disoproxil): similar | riociguat exposure (AUC) compared with historical healthy volunteers ([4]; co-administered with efavirenz/emtricitabine/tenofovir disoproxil, listed as Riociguat): no apparent change | Cmax ([5]; oral): 14.2 to 20.4 ng/mL | Tmax ([5]; oral, median tmax, range across the five background antiretroviral groups, single 0.5 mg dose): 1 to 1.27 h | Tmax ([5]; po, tmax, single 0.5 mg oral dose, background abacavir/dolutegravir/lamivudine (TRIUMEQ), median (range), n = 8): 1.27 h | Tmax ([5]; po, tmax, single 0.5 mg oral dose, background efavirenz/emtricitabine/tenofovir disoproxil (ATRIPLA), median (range), n = 8): 1 h | Tmax ([5]; po, tmax, single 0.5 mg oral dose, background elvitegravir/cobicistat/emtricitabine/tenofovir disoproxil (STRIBILD), median (range), n = 8): 1.03 h | Tmax ([5]; po, tmax, single 0.5 mg oral dose, background emtricitabine/rilpivirine/tenofovir disoproxil (COMPLERA), median (range), n = 8): 1.03 h | Tmax ([5]; po, tmax, single 0.5 mg oral dose, background ritonavir-boosted triple regimen, median (range), n = 8): 1.03 h | bioavailability [6]: > 90% | fraction of the dose eliminated by oxidative biotransformation [6]: 27–71% | mean half-life ([6]; healthy individuals): approximately 7 h | mean half-life ([6]; patients with PAH): approximately 12 h

CCCc1nn(C)c2c(=O)[nH]c(-c3cc(S(=O)(=O)N4CCN(C)CC4)ccc3OCC)nc12 [sildenafil]
increase in plasma AUC [7]: 11 fold

CN1CC(=O)N2[C@H](c3ccc4c(c3)OCO4)c3[nH]c4ccccc4c3C[C@@H]2C1=O [tadalafil]
change in Cmax [8]: no change | increase in single-dose exposure [8]: 124%
